# Laboratory results published in the EternaBench riboswitch data.
# System: MS2 coat protein
# Assay: apparent Kd, MS2 coat protein; higher = weaker binding; RNA-MaP array; theophylline 2 mM where present
# In short: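 In 100 mM Tris-HCl pH 7.5, 80 mM KCl, 4 mM MgCl2, BSA, DTT, yeast tRNA and Tween-20, SNAP-549-labelled MS2 coat protein was titrated from 0.7 or 1.5 nM, doubling to 3 µM, over designs transcribed by stalled E. coli RNA polymerase on Illumina sequencing-chip clusters. This was done first without ligand, then with ligand held constant. After green signal was normalised to red-channel RNA signal and control-cluster median Fmax, the apparent Kd was taken as the median of filtered per-cluster binding-curve fits.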
# [1] = designed as: OFF switch for theophylline, no ligand
# [2] = ligand present: theophylline, designed as: OFF switch for theophylline
# [3] = designed as: ON switch for theophylline, no ligand
# [4] = ligand present: theophylline, designed as: ON switch for theophylline
Sequence,apparent Kd [1] [nM],apparent Kd [2] [nM],apparent Kd [3] [nM],apparent Kd [4] [nM]
UGACAUUGCUCAGAUACCAGACAUGAGGAUCACCCAUGUACCAAGGUACCCGAAAGGAAUGUCCCUUGGCAGCUGAGCAAUGUCU,9.93,21.6,,
AAUAACAUGAGGAUCACCCAUGUAAAAGAUACCAGAGUGAUGAUCCUCCCUUGGCAGCUUAAUAACGCUAUCGGAAACGAUAGCG,,,69.2,105
ACGAUACGACAUGAGGAUCACCCAUGUGAUACCAGCGUGGAAACACGCCCUUGGCAGCACAAAUACUCCAGAAACGUAUCGAAAA,239,389,,
AACCGAGGCUAUCCUCUAAGACUAUGUGAUACCAGAAUAAUUUUAUUCCCUUGGCAGCAUGACAUGAGGAUCACCCAUGUCUCUU,,,27.8,32.3
ACAACAUGAGGCGAUACCAGAGGCAACAUGAGGAUCACCCAUGUUCACCCAUGUGAUCACCUCCCUUGGCAGCGCACAUGAGGAU,,,12.4,30
UUAUUUAUAAUGGAUACCAGUUUAAUGGCCGCAAAUCCUGACAUGAGGAUCACCCAUGUAAGCCCUUGGCAGCUGUUAUGGGUUU,34.8,41.3,,
AUAAUGGGUAUCGGAUUAUCAUGGAAUGAUACCAGAUACUUAGAUAUCCCUUGGCAGCAUGAGGACAUGAGGAUCACCCAUGUAU,46.4,118,,
CUCUGAGUCCGAAAGGACUCAGAGGCGGAUACCAGCGAGGUCCAUCGCCCUUGGCAGCCGAACAUGAGGAUCACCCAUGUCGGUA,,,10.5,14.5
ACCCAUAAUUGGGCGGGUGGAUUGAGUGAUACCAGUCGUAUACAUGACCCUUGGCAGCACCGACAUGAGGAUCACCCAUGUGCCA,,,39.7,99.8
AGAUAACAUGGUUUAAUAAGUUAAACUGAUACCAGUGUAUAUAAUCACCCUUGGCAGCAGCAACAUGAGGAUCACCCAUGUAAUA,,,17.2,21.9
GGCUGUUGCGAUUUGAAGCGGCAGCGUGAUACCAGAUGUAAGAGCGUCCCUUGGCAGCACGUUUACAUGAGGAUCACCCAUGUCA,,,106,60
AAAUAAAUAACUGAUACCAGUGUACUGACAUGAGGAUCACCCAUGUUGGGUUUGGUUGUACACCCUUGGCAGCAGAAAUAUAAAA,15.9,29.8,,
CGUGGUGGGACGGAUACCAGCCACCGCGGCAACGCAACAUGAGGAUCACCCAUGUUGGGUGGCCCUUGGCAGCUGUCCUGCGGCG,,,11.5,13.4
AUCCUUAAUAGGGUAAAUGGAUAAAGUGAUACCAGUCAAAUACAAGACCCUUGGCAGCACAAGGACAUGAGGAUCACCCAUGUCA,,,20.5,14.7
UCGCAUUGCUGCGAUACCAGACAUGAGGAUCACCCAUGUACCAAGAAAACGUACAUAAAUGUCCCUUGGCAGCGCAGCAAUGCGU,443,1110,,
UGGUACAUGAGGAUCACCCAUGUUCCAGAUACCAGAUACCCGGUUAUCCCUUGGCAGCUGGUGGUACAUGAGGAUCACCCAUGUG,36.1,86.7,,
UUAUGAUGUUCCGAUACCAGCCAUGUGGUUCUAACUUAACAUGAGGAUCACCCAUGUACCGGCCCUUGGCAGCGGAUGUGGAUUA,,,11.2,17
GCACCAGGUACGGAUACCAGCUGCCAGCGUUACAUGAGGAUCACCCAUGUGAUCUGAUAUAGCCCUUGGCAGCUGUACCUGGUGC,,,110,865
